# Results gathered from unrelated publications.
# Each line is one published result; the experiments were not run side by side.
# Target: Serine/threonine-protein kinase N1 (PKN1, Homo sapiens, UniProt Q16512)
SMILES,effect on,action,technique,tested at,measurement,result
CC/C(=N\NC(=O)NCc1cccc(O)c1)c1ccc(O)c(C)c1O,enzyme activity,inhibitor,,0.1 µM,inhibition,29.1%
CCCS(=O)(=O)Nc1ccc(F)c(C(=O)c2c[nH]c3ncc(-c4ccc(Cl)cc4)cc23)c1F,enzyme activity,inhibitor,,1 µM,inhibition,< 10%
C#Cc1cccc(Nc2ncnc3cc(OCCOC)c(OCCOC)cc23)c1,cell-free assay,,,0.5 µM,remaining signal,108%
Cc1sc(C(=O)NC2COC2)cc1-n1cc(NC(=O)Nc2c(F)cccc2Cl)cn1,enzyme activity,inhibitor,,10 µM,remaining activity,76.8%
O=S(=O)(c1cccc2cnccc12)N1CCCNCC1,cell-free assay,,,0.5 µM,remaining signal,40.5%
CC(C)NC[C@@H](C(=O)N1CCN(c2ncnc3c2[C@H](C)C[C@H]3O)CC1)c1ccc(Cl)cc1,enzyme activity,inhibitor,,1 µM,activity vs control,1%
O=C(NCc1ncc(C(F)(F)F)cc1Cl)c1ccc2c(c1)C1(CCS(=O)(=O)CC1)[C@@H](C1CC1)N2S(=O)(=O)c1ccc(F)cc1,cell-free assay,,competition with immobilised ligand,1 µM,remaining binding,100%
Cc1c(NC(=O)c2cc3c(s2)CCCC3)cccc1-c1cn(C)c(=O)c(Nc2ccc([C@@H]3C(=O)N(C)CCN3C)cc2)n1,enzyme activity,inhibitor,,1 µM,activity vs control,76%
CCCCN(CCCC)C(=O)CN1C[C@@H](c2cc(OC)c3c(c2)OCO3)[C@H](C(=O)O)[C@H]1CC(C)(C)CCC,cell-free assay,,competition with immobilised ligand,1 µM,remaining binding,85%
CN(C)C1CCN(CC#Cc2nn(C3CCCC3)c3nc(NCc4ccccc4)ncc23)C1 (stereo not shown),enzyme activity,inhibitor,FRET,10 µM,inhibition,4%
C[C@H](c1cccc(C#N)c1)n1cc(Cl)cc(C(N)=O)c1=N,cell-free assay,,competition with immobilised ligand,1 µM,remaining binding,65%
O=C(Nc1cnn2ccc(N3CCC[C@@H]3c3cc(F)ccc3F)nc12)N1CC[C@H](O)C1,enzyme activity,inhibitor,,1 µM,activity vs control,94%
CN([C@@H]1CCc2c(CC(=O)O)c3ccccc3n2C1)S(=O)(=O)c1ccc(F)cc1,cell-free assay,,competition with immobilised ligand,1 µM,remaining binding,83%
Cn1c(=O)n(-c2ccc(C(C)(C)C#N)cc2)c2c3cc(-c4cnc5ccccc5c4)ccc3ncc21,enzyme activity,inhibitor,,1 µM,activity vs control,84%
C[C@@]1(Cc2ccc(C#N)cc2)C(=O)N(c2cc(Cl)cc(Cl)c2)c2ncc(C(=O)NC3(c4nc(C5CCC5)no4)CC3)n21,cell-free assay,,competition with immobilised ligand,1 µM,remaining binding,100%
COc1cc(-c2cc(-c3ccc(N4CCNCC4)cc3)cnc2C)cc(OC)c1OC,enzyme activity,inhibitor,,0.1 µM,inhibition,10%
Cl.Cl.O=C(NCCCNc1nc(Nc2cccc(CN3CCOCC3)c2)ncc1C1CC1)C1CCC1,enzyme activity,inhibitor,,1 µM,activity vs control,52%
Cn1c2c(Cl)c(Cl)ccc2c2cc[nH]c(=O)c21,thermal stability,,DSF,10 µM,ΔTm,0.9 °C
CN(C(=O)c1ccccc1)c1cc(N(C)c2ccc3c(c2)CCc2ccc(C(=O)NCCN4CCOCC4)cc2C3=O)ccc1F,cell-free assay,,competition with immobilised ligand,1 µM,remaining binding,100%
Cc1cc(F)c(Nc2ncnc3cc(OCc4ccccc4)ccc23)cc1O.Cl,enzyme activity,inhibitor,,1 µM,activity vs control,89%
CNCc1ccccc1-c1csc([C@H](C)Nc2nc(C)nc3cc(OC)c(OC)cc23)c1,cell-free assay,,competition with immobilised ligand,1 µM,remaining binding,100%
CC[C@@H]1C(=O)N(C)c2cnc(Nc3ccc(C(=O)NC4CCN(C)CC4)cc3OC)nc2N1C1CCCC1,enzyme activity,inhibitor,,1 µM,activity vs control,77%
